For 1 compound, k cat results are on record in ChEMBL document CHEMBL1128301, “Cephalosporin derivatives of doxorubicin as prodrugs for activation by monoclonal antibody-beta-lactamase conjugates” (J Med Chem, 1995).

The target of test [1] is T1, Metallo-beta-lactamase type 2 (Bacillus cereus) (UniProt P14488).
T1 sequence (whole entry): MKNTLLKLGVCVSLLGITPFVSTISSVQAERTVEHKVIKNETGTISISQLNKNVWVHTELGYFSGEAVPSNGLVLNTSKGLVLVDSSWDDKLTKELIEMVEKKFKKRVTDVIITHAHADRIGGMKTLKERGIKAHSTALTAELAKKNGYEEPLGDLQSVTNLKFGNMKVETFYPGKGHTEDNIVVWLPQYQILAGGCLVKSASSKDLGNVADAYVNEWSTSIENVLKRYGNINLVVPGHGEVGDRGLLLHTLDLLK
The test can be described thus: The kinetic constant(kcat) value as spectrophotometrically by using Bacillus cereus beta-lactamase (BCbL) enzyme as catalyst. The method in brief:
(§1)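 Spectrophotometric hydrolysis at 23 °C in PBS with 12.5 μg/mL BSA. EClbL was used at 0.1 μg/mL; BCbL and ECbL at 1.0 μg/mL. […] Initial velocities were linear over 1 min.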

The target of test [2] is Beta-lactamase (Enterobacter cloacae) (UniProt P05364). Kind of test: The kinetic constant(kcat) value as spectrophotometrically by using Enterobacter cloacae P99 beta-lactamase (ECIbL) enzyme as catalyst. The method in brief:
as §1

The target in test [3] is Beta-lactamase TEM (Escherichia coli) (UniProt P62593). The test can be described thus: The kinetic constant(kcat) value as spectrophotometrically by using Escherichia coli TEM-1 beta-lactamase (ECbL) enzyme as catalyst. The method, boiled down: as §1
Beta-lactamase TEM (Escherichia coli), sequence (P62593 whole entry): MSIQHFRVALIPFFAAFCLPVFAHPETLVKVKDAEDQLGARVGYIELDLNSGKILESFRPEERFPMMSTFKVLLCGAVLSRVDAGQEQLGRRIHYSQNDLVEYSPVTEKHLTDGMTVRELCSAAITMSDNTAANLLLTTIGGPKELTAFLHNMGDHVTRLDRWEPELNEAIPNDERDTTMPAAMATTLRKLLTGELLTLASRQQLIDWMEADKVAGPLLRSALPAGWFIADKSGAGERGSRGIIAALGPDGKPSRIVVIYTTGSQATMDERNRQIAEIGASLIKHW

Beta-lactamase (Enterobacter cloacae), sequence (P05364 21-381 limits assumed): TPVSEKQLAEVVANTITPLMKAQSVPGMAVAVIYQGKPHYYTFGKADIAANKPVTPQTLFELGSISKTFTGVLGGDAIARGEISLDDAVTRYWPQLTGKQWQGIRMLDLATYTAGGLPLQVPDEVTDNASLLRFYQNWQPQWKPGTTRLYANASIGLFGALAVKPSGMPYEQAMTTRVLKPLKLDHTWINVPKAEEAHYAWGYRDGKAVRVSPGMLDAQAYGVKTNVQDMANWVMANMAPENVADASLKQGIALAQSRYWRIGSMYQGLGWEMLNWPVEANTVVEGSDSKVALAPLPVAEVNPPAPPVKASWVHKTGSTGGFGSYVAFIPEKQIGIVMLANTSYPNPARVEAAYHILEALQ

With `COc1cccc2c1C(=O)c1c(O)c3c(c(O)c1C2=O)C[C@@](O)(C(=O)CO)C[C@@H]3OC1CC(NC(=O)OCC2=C(C(=O)O)N3C(=O)[C@@H](NC(=O)CCCC(=O)O)[C@H]3SC2)C(O)C(C)O1` (stereo partly drawn), the k cat turned out to be 6.6 s⁻¹ in test [1], 210 s⁻¹ in test [2] and 2.8 s⁻¹ in test [3].
